Laboratory results as given in ChEMBL document CHEMBL3112398, “Qualification of LSP1-2111 as a Brain Penetrant Group III Metabotropic Glutamate Receptor Orthosteric Agonist” (ACS Med Chem Lett, 2014).

Assays:
[1] = Fraction unbound in mouse brain homogenates; assay type: ADME, tissue-based; conditions: brain homogenate
[2] = molecular target: Metabotropic glutamate receptor 4 (Homo sapiens, UniProt Q14833); assay: Displacement of [3H]-L-AP4 from human mGlu4 receptor
[3] = Drug uptake in Sprague-Dawley rat ECF at 30 mg/kg, sc after 60 mins by quantitative microdialysis method; assay type: ADME, organism-based; design: dose 30 mg/kg, route subcutaneous; conditions: read-out: Drug uptake
Summary of the method: (§1)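 Rat in vivo microdialysis with a MetaQuant probe at a low flow rate of 0.1 μL/min after SC doses of 10 or 30 mg/kg. Brain ECF dialysate and plasma concentrations followed over time. ECF values corrected for 96% in vivo probe recovery.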

[4] = Fraction unbound in human plasma; assay type: ADME, cell-free
[5] = AUC (0 to 6 hrs) in Sprague-Dawley rat CSF at 10 mg/kg, sc by quantitative microdialysis method; assay type: ADME, organism-based; design: time < 6 hr, dose 10 mg/kg, route subcutaneous
Summary of the method: (§2)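 Rats dosed SC at 10 mg/kg with drug in saline at pH 7.4; plasma, CSF and brain homogenate sampled over a 6 h time course (0.5–6 h), N = 4. Brain not perfused before homogenization. AUC0-6 computed from the concentration–time profiles.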

Plasma [6] = assay: Plasma concentration in Sprague-Dawley rat at 10 mg/kg, sc after 0.5 to 6 hrs by quantitative microdialysis method; assay type: ADME, organism-based; design: dose 10 mg/kg, route subcutaneous; conditions: in vivo; summary of the method: as §2
[7] = Volume of distribution at steady state in Sprague-Dawley rat at 1 mg/kg, iv; assay type: ADME, organism-based; design: dose 1 mg/kg, route intravenous; conditions: in vivo, read-out: Vdss
Summary of the method: (§3)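 SD rats given IV (1 mg/kg) or oral (10 mg/kg) doses as a solution in saline buffered to pH 7.4, dose volume 5 mL/kg, N = 2. Plasma concentration–time profiles analysed by noncompartmental analysis; reported values are means.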

[8] = Lipophilicity, log D of the compound at pH 7.4; assay type: physicochemical; conditions: buffer
[9] = Half life in Sprague-Dawley rat plasma at 10 mg/kg, sc by quantitative microdialysis method; assay type: ADME, organism-based; design: dose 10 mg/kg, route subcutaneous; summary of the method: as §2
Liver microsome [10] = assay: Intrinsic clearance in rat liver microsomes; assay type: ADME
[11] = Drug uptake in Sprague-Dawley rat CSF at 10 mg/kg, sc after 6 hrs by quantitative microdialysis method; assay type: ADME, organism-based, Cerebrospinal fluid; design: dose 10 mg/kg, route subcutaneous; conditions: read-out: Drug uptake; summary of the method: as §2
[12] = Ratio of AUC (0 to 6 hrs) from CSF to plasma in Sprague-Dawley rat at 10 mg/kg, sc by quantitative microdialysis method; assay type: ADME, organism-based; design: dose 10 mg/kg, route subcutaneous
Summary of the method: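 Rats given 10 mg/kg SC, formulated in saline at pH 7.4 (N = 4). Plasma, CSF and brain were sampled over a 6 h time course starting at 0.5 h. Brain was homogenized without perfusion, so capillary blood was retained. Ratios were calculated from AUC0-6 of CSF or brain homogenate versus plasma.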

MDR1 [13] = assay: Apparent permeability from basolateral to apical side in MDCK cells expressing MDR1; assay type: ADME, cell-based, Canis lupus familiaris; conditions: dog
Summary of the method: (§4)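 Bidirectional transport across MDCK/MDR1 monolayers, apparent permeability measured A→B and B→A. The B→A/A→B ratio is used as an indicator of P-gp substrate behaviour.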

Homo sapiens [14] = organism: Homo sapiens; assay: Selectivity for mGlu4 receptor (unknown origin) over mGlu8 receptor (unknown origin)
Brain [15] = assay: Drug uptake in Sprague-Dawley rat brain at 10 mg/kg, sc after 6 hrs by quantitative microdialysis method; assay type: ADME, organism-based; design: dose 10 mg/kg, route subcutaneous; conditions: in vivo; summary of the method: as §2
[16] = Plasma clearance in Sprague-Dawley rat at 1 mg/kg, iv; assay type: ADME, organism-based; design: dose 1 mg/kg, route intravenous; summary of the method: as §3
[17] = AUC (infinity) in Sprague-Dawley rat at 10 mg/kg, po; assay type: ADME, organism-based; design: time infinity, dose 10 mg/kg, route oral; conditions: plasma
Summary of the method: (§5)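 Plasma concentrations were followed over time. Pharmacokinetic parameters were derived by noncompartmental analysis and reported as means of N = 2 animals.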

[18] = Kinetic aqueous solubility of the compound; assay type: physicochemical; conditions: buffer; read-out: Kinetic_solubility
Summary of the method: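 Kinetic aqueous solubility determined in an assay developed and optimized for lipophilic compounds; detection limit 800 μM.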

[19] = AUC (0 to 6 hrs) in Sprague-Dawley rat plasma at 10 mg/kg, sc by quantitative microdialysis method; assay type: ADME, organism-based; design: time < 6 hr, dose 10 mg/kg, route subcutaneous; summary of the method: as §2
HepG2 = assay: Cytotoxicity against human HepG2 cells by luminescence assay; assay type: cell-based
[20] = Passive apparent permeability of the compound by PAMPA; assay type: ADME
[21] = Tmax in Sprague-Dawley rat at 10 mg/kg, po; assay type: ADME, organism-based; design: dose 10 mg/kg, route oral; conditions: in vivo; summary of the method: as §3
Homo sapiens [22] = organism: Homo sapiens; assay: Selectivity for mGlu4 receptor (unknown origin) over mGlu6 receptor (unknown origin)
hERG (KCNH2) = hERG (KCNH2) (Homo sapiens, UniProt Q12809); assay: Inhibition of human ERG channel at 30 uM by ionworks assay
Sequence of hERG (KCNH2) (Q12809 whole entry): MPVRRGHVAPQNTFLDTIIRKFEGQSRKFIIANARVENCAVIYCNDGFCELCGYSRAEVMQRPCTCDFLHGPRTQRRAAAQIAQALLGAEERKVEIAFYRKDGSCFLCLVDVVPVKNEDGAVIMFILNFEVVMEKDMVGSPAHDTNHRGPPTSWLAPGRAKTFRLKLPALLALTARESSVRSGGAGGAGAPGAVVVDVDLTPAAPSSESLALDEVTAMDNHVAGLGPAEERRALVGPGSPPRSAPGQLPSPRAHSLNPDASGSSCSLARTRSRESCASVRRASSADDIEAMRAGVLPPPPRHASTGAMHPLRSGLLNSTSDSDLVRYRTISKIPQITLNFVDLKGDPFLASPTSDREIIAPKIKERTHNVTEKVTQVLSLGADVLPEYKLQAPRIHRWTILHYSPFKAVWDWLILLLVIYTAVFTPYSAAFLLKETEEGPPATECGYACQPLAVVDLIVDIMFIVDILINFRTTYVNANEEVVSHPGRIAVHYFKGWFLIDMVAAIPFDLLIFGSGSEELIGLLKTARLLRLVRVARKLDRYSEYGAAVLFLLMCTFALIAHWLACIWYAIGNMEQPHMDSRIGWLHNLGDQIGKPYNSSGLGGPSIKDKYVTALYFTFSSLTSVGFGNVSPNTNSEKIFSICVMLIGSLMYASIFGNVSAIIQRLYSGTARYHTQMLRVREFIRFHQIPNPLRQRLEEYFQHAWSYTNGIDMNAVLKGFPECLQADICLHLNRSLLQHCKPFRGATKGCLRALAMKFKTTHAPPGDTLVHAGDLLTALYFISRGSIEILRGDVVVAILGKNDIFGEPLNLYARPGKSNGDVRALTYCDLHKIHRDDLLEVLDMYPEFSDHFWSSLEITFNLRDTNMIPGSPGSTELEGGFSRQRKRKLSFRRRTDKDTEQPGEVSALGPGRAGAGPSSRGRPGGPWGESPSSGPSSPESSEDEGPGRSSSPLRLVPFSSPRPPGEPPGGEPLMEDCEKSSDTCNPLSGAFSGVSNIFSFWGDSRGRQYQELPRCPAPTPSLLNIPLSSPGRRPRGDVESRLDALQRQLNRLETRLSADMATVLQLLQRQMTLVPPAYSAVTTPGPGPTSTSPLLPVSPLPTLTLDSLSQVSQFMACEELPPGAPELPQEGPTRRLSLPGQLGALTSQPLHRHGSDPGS

[23] = Plasma concentration in Sprague-Dawley rat at 30 mg/kg, sc after 60 mins by quantitative microdialysis method; assay type: ADME, organism-based; design: dose 30 mg/kg, route subcutaneous; summary of the method: as §1
[24] = Fraction unbound in rat plasma; assay type: ADME, cell-free
[25] = Fraction unbound in rat brain homogenates; assay type: ADME, tissue-based; conditions: brain homogenate
[26] = AUC (infinity) in Sprague-Dawley rat at 1 mg/kg, iv; assay type: ADME, organism-based; design: time infinity, dose 1 mg/kg, route intravenous; conditions: plasma; summary of the method: as §5
Homo sapiens [27] = organism: Homo sapiens; assay: Selectivity for mGlu4 receptor (unknown origin) over mGlu7 receptor (unknown origin)
[28] = Oral bioavailability in Sprague-Dawley rat at 10 mg/kg; assay type: ADME, organism-based; conditions: in vivo; summary of the method: as §3
Liver microsome [29] = assay: Intrinsic clearance in human liver microsomes; assay type: ADME
Plasma [30] = assay: Maximum unbound concentration in Sprague-Dawley rat plasma at 10 mg/kg, sc after 0.5 hrs by quantitative microdialysis method; conditions: in vivo
[31] = Ratio of AUC (0 to 6 hrs) from brain to plasma in Sprague-Dawley rat at 10 mg/kg, sc by quantitative microdialysis method; assay type: ADME, organism-based; design: dose 10 mg/kg, route subcutaneous; conditions: in vivo
[32] = Half life in Sprague-Dawley rat at 1 mg/kg, iv; assay type: ADME, organism-based; design: dose 1 mg/kg, route intravenous; conditions: in vivo; summary of the method: as §3
Brain [33] = assay: AUC (0 to 6 hrs) in Sprague-Dawley rat brain at 10 mg/kg, sc by quantitative microdialysis method; assay type: ADME, organism-based; design: time < 6 hr, dose 10 mg/kg, route subcutaneous; conditions: in vivo; summary of the method: as §2
Brain [34] = assay: Drug uptake in Sprague-Dawley rat brain at 10 mg/kg, sc after 4 hrs by quantitative microdialysis method; assay type: ADME, organism-based; design: dose 10 mg/kg, route subcutaneous; conditions: in vivo; summary of the method: as §2
MDR1 [35] = assay: Apparent permeability from apical to basolateral side in MDCK cells expressing MDR1; assay type: ADME, cell-based, Canis lupus familiaris; conditions: dog; summary of the method: as §4
[36] = Fraction unbound in mouse plasma; assay type: ADME, cell-free
Brain [37] = assay: Drug uptake in Sprague-Dawley rat brain at 10 mg/kg, sc after 30 mins by quantitative microdialysis method; assay type: ADME, organism-based; design: dose 10 mg/kg, route subcutaneous; conditions: in vivo, 0.5 h; summary of the method: as §2
[38] = Thermodynamic solubility of the compound at pH 7.4; assay type: physicochemical; conditions: buffer, read-out: Therm_solubility
[39] = Cmax in Sprague-Dawley rat at 10 mg/kg, po; assay type: ADME, organism-based; design: dose 10 mg/kg, route oral; conditions: in vivo; summary of the method: as §3
[40] = Drug uptake in rat Sprague-Dawley ECF at 10 mg/kg, sc after 60 mins by quantitative microdialysis method; assay type: ADME, organism-based; design: dose 10 mg/kg, route subcutaneous; conditions: read-out: Drug uptake; summary of the method: as §1
[41] = Plasma concentration in Sprague-Dawley rat at 10 mg/kg, sc after 60 mins by quantitative microdialysis method; assay type: ADME, organism-based; design: dose 10 mg/kg, route subcutaneous; summary of the method: as §1

Sequence of Metabotropic glutamate receptor 4 (Q14833 whole entry): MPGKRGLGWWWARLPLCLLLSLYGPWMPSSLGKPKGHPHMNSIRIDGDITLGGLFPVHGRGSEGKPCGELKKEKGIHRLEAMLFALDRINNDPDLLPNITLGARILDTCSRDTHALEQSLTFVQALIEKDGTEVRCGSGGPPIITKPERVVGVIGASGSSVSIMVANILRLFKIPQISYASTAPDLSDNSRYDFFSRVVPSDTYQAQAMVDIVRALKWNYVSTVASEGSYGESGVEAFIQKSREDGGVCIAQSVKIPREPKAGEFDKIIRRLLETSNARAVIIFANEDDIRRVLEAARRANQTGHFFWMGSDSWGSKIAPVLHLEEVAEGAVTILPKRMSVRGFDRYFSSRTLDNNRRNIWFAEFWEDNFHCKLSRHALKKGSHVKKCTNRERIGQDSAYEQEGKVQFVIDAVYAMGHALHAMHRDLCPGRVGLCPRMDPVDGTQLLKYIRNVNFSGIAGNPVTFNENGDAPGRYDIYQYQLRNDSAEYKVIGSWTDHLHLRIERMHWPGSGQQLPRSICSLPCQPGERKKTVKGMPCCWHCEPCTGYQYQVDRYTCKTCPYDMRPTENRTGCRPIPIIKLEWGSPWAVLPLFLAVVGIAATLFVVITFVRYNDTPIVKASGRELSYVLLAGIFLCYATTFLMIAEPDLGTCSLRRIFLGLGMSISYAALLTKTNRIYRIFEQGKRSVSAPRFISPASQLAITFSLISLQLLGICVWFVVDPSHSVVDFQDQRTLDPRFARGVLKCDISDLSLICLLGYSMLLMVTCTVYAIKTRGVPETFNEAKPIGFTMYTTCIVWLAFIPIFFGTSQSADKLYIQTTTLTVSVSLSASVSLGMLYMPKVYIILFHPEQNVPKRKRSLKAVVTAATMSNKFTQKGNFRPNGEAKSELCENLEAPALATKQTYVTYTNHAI

## COc1cc(C(O)P(=O)(O)CC[C@H](N)C(=O)O)cc([N+](=O)[O-])c1O (mixture of isomers)
[1]
  fraction unbound: > 0.99
[2]
  IC50: 8.6 µM
[3]
  concentration at 1 h: 9.8 µM
[4]
  fraction unbound: 0.73
[5]
  AUC(0-t) at 6 h: 3500 ng·h/mL
Plasma [6]
  Cp: 150 ng/mL
[7]
  Vd: 0.1 L/kg
[8]
  logD: -0.7
[9]
  half-life: 20 min
Liver microsome [10]
  CLH: 3.1 mL/min
[11]
  concentration at 6 h: 0.7 µM
[12]
  Ratio AUC: 12%
MDR1 [13]
  Papp B→A: 0.5 ×10⁻⁶ cm/s
Homo sapiens [14]
  Selectivity ratio: 30
Brain [15]
  Drug uptake: 0.4 µM
[16]
  clearance: 6.2 mL/min/kg
[17]
  AUC(0-inf): 200 ng·h/mL
[18]
  solubility kinetic: > 800 µM
[19]
  AUC(0-t) at 6 h: 30000 ng·h/mL
HepG2
  Activity: Non-toxic
[20]
  Papp: < 0.1 ×10⁻⁶ cm/s
[21]
  Tmax: 84 min
Homo sapiens [22]
  Selectivity ratio: 1
hERG (KCNH2)
  inhibition at 30 µM: 14%
[23]
  concentration at 1 h: 114 µM
[24]
  fraction unbound: > 0.99
[25]
  fraction unbound: > 0.99
[26]
  AUC(0-inf): 2800 ng·h/mL
Homo sapiens [27]
  Selectivity ratio: 25
[28]
  bioavailability: 0.8%
Liver microsome [29]
  CLH: 0.1 L/min
Plasma [30]
  Cp(f): 55.2 µM
[31]
  Ratio AUC: 2.4%
[32]
  half-life: 18 min
Brain [33]
  AUC: 0.7 µg·h/g
Brain [34]
  Drug uptake: 0.08 µM
MDR1 [35]
  Papp A→B: 0.2 ×10⁻⁶ cm/s
[36]
  fraction unbound: > 0.99
Brain [37]
  Drug uptake: 1 µM
[38]
  solubility thermodynamic: > 1800 µg/mL
[39]
  Cmax: 92 ng/mL
[40]
  concentration at 1 h: 1.8 µM
[41]
  concentration at 1 h: 31 µM

## N[C@@H](CCP(=O)(O)C(O)c1ccc(OCC(=O)O)cc1)C(=O)O (stereo partly specified)
Homo sapiens [14]
  Selectivity ratio: 300
Homo sapiens [22]
  Selectivity ratio: 40
Homo sapiens [27]
  Selectivity ratio: 100
